Source: ChEMBL document CHEMBL1154753, “N-sulfonylanthranilic acid derivatives as allosteric inhibitors of dengue viral RNA-dependent RNA polymerase” (J Med Chem, 2009)
Calls of active or inactive are those of the source. The calls are words filed in the database; no cut-off is given here.

Legend:
[1] = Inhibition of Dengue virus recombinant […] RNA dependent RNA polymerase using […] by SPA
In short: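 Purified recombinant dengue 2 NS5 polymerase at 50 nM, preincubated 1 h at room temperature with compound over a range of concentrations and annealed poly(C)/biotin-oligo G template. Buffer: 50 mM Tris-HCl pH 7.0, 10 mM KCl, 2 mM MgCl2, 2 mM MnCl2, 1 mM β-mercaptoethanol, 0.05% CHAPS. Stopped with EDTA and streptavidin SPA beads, then scintillation counting. Duplicates, average of at least two experiments.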

[2] = tested on: Dengue virus; assay: Irreversible inhibition of Dengue virus recombinant […] RNA dependent RNA polymerase under ultraviolet light irradiation
[3] = molecular target: T1, DNA polymerase alpha catalytic subunit (Homo sapiens, UniProt P09884); assay: Inhibition of human DNA polymerase alpha
T1 sequence (P09884 whole entry): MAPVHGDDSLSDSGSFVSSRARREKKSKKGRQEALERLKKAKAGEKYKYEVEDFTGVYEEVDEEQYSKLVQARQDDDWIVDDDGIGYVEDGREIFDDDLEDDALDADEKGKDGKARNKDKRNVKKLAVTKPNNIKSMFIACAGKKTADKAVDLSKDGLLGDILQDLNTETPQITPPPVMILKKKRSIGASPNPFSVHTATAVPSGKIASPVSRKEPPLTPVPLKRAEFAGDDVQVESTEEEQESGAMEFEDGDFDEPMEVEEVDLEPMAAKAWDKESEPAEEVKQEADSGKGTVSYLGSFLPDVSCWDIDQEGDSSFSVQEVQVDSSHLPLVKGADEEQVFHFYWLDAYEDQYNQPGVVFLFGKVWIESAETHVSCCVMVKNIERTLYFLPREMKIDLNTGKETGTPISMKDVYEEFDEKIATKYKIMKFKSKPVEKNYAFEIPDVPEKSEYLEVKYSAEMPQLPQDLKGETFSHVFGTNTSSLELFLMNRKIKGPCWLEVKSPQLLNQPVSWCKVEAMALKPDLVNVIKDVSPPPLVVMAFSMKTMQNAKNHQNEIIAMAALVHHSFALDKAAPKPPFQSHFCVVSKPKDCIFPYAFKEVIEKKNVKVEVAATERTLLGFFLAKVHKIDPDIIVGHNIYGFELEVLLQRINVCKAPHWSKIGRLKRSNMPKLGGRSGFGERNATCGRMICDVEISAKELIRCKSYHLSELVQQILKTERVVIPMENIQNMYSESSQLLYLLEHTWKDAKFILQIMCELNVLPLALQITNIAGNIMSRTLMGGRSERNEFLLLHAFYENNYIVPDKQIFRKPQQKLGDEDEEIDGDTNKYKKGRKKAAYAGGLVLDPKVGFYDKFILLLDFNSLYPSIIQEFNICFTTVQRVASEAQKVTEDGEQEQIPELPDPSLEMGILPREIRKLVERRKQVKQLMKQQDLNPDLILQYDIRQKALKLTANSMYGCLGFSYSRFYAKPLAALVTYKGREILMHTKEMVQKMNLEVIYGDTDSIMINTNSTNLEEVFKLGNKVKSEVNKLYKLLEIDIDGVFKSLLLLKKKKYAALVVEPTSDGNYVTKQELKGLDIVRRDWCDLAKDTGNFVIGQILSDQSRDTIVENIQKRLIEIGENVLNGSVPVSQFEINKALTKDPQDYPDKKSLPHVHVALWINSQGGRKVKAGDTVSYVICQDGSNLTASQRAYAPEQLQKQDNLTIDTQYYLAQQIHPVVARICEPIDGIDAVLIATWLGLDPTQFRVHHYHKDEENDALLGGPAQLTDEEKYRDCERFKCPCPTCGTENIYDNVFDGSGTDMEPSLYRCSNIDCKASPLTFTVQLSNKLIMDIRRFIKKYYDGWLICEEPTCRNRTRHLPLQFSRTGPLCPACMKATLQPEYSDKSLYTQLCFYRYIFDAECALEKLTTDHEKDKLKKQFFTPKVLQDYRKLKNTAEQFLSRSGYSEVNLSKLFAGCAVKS

[4] = Inhibition of HCV RNA dependent RNA polymerase; set-up: species or system Hepacivirus hominis
[5] = molecular target: DNA polymerase beta (Homo sapiens, UniProt P06746); assay: Inhibition of human DNA polymerase beta

Row | Compound | IC50 [1] [µM] | other results
1 | COC(=O)c1ccccc1NS(=O)(=O)c1cccc(-c2cnn(Cc3ccccc3)c2)c1 | > 20 | 
2 | O=C(O)c1cccc(NS(=O)(=O)c2cccc(-c3cnn(Cc4ccccc4)c3)c2)c1 | > 20 | 
3 | O=C(O)c1ccccc1NS(=O)(=O)c1cccc(-c2cn[nH]c2)c1 | > 20 | 
4 | O=C(O)c1ccc(NS(=O)(=O)c2cccc(-c3cnn(Cc4ccccc4)c3)c2)cc1 | > 20 | 
5 | O=C(O)c1c(Cl)cccc1NS(=O)(=O)c1cccc(-c2cnn(Cc3ccccc3)c2)c1 | > 20 | 
6 | O=C(O)c1ccccc1NS(=O)(=O)c1cccc(-c2cnn(CCN3CCOCC3)c2)c1 | > 20 | 
7 | NC(=O)c1ccccc1NS(=O)(=O)c1cccc(-c2cnn(Cc3ccccc3)c2)c1 | > 20 | 
8 | COc1cc(NS(=O)(=O)c2cccc(-c3cnn(Cc4ccccc4)c3)c2)c(C(=O)O)cc1OC | > 20 | 
9 | O=S(=O)(Nc1ccccc1)c1cccc(-c2cnn(Cc3ccccc3)c2)c1 | > 20 | 

Second part, led by results:

Row | IC50 [1] [µM] | Compound | other results
10 | 1.5 | O=C(Nc1cccc(Cn2cc(-c3cccc(S(=O)(=O)Nc4ccccc4C(=O)O)c3)cn2)c1)c1ccc(C(=O)c2ccccc2)cc1 | Activity [2]: Active
11 | 0.7 | O=C(O)c1ccccc1NS(=O)(=O)c1cccc(-c2cnn(Cc3ccccc3)c2)c1 | IC50 [3]: > 20 µM; IC50 [4]: > 20 µM; IC50 [5]: > 20 µM
12 | 0.37 | O=C(O)c1ccc(F)cc1NS(=O)(=O)c1cccc(-c2cnn(Cc3ccccc3)c2)c1 | IC50 [3]: > 20 µM; IC50 [4]: > 20 µM; IC50 [5]: > 20 µM
13 | > 20 | CC(C)Cn1cc(-c2cccc(S(=O)(=O)Nc3ccccc3C(=O)O)c2)cn1 | 
14 | > 20 | Cn1cc(-c2cccc(S(=O)(=O)Nc3ccccc3C(=O)O)c2)cn1 | 
15 | 0.77 | O=C(O)c1ccc(Cl)cc1NS(=O)(=O)c1cccc(-c2cnn(Cc3ccccc3)c2)c1 | 
16 | 0.37 | O=C(O)c1ccccc1NS(=O)(=O)c1cccc(-c2cnn(Cc3ccc4ccccc4c3)c2)c1 | 
17 | 9.99 | COc1ccc(C(=O)O)c(NS(=O)(=O)c2cccc(-c3cnn(Cc4ccccc4)c3)c2)c1 | 
18 | 7.2 | CC1=NN(c2cccc(S(=O)(=O)Nc3ccccc3C(=O)O)c2)C(=O)C1 | 
19 | 2.56 | O=C(O)c1cc(Cl)ccc1NS(=O)(=O)c1cccc(-c2cnn(Cc3ccccc3)c2)c1 | 
20 | 0.26 | O=C(O)c1ccc(F)cc1NS(=O)(=O)c1cccc(-c2cnn(Cc3ccc4ccccc4c3)c2)c1 | IC50 [3]: > 20 µM; IC50 [4]: > 20 µM; IC50 [5]: > 20 µM
21 | 18 | O=C(O)c1cccc(Cl)c1NS(=O)(=O)c1cccc(-c2cnn(Cc3ccccc3)c2)c1 | 
22 | 6.77 | CC(C)CCn1cc(-c2cccc(S(=O)(=O)Nc3ccccc3C(=O)O)c2)cn1 | 
